{"source": "PubChem BioAssay AID624466", "about": "(The Scripps Research Institute Molecular Screening Center, 2012)", "note": "The whole screen tested about 360,000 compounds, of which about 5,400 (1.5%) were called active. Only a selection was taken, and actives are over-represented in it overall. Values without a mark were called inactive.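 Rule for the calls: active = inhibition above a per-plate cutoff, the mean inhibition of test compounds on that plate plus 3 SD (cut at about 49% in these data); inactive = the rest.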", "data": [{"target": "Trace amine-associated receptor 1 (Homo sapiens) (UniProt Q96RJ0)", "sequence (Q96RJ0 whole entry, looked up)": "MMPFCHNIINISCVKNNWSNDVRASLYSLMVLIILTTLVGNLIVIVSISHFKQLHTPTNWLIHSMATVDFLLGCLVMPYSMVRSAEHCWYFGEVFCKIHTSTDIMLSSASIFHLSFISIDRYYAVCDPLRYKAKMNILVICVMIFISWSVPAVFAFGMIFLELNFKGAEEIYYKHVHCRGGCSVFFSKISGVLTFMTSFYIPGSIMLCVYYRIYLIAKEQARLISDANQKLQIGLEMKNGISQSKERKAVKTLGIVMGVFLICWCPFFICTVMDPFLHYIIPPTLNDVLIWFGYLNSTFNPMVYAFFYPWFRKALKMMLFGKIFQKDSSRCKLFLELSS", "assay": "blockers of beta-PEA-driven TAAR1 calcium signal – Fluo-8 calcium fluorescence, CHO RD-HGA16 cells, primary screen (AID 624466);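 note: 0% = DMSO plus EC80 beta-PEA response and 100% = DMSO alone without agonist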", "details": "CHO RD-HGA16 TAAR1, Fluo-8 calcium fluorescence, antagonist; at 3 µM; stronger effect = higher value", "how_it_was_run": "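Test system: CHO RD-HGA16 cells bearing hTAAR1 | Reagent: β-PEA, EC80 | Compound dosing: 3 µM, single point | Schedule: Dye loading 75 min at 37 °C, then 30 min room temperature | Signal: Calcium fluorescence with Fluo-8 | Evaluation: Percent inhibition of PEA-evoked calcium signal, max/basal emission ratio | Control set: DMSO-only wells and EC80 β-PEA-stimulated wells | Repeats: Singlicate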", "values": [{"smiles": "O=C(COC(=O)C12CC3CC(CC(O)(C3)C1)C2)NC12CC3CC(CC(C3)C1)C2", "inhibition": "-12.3%"}, {"smiles": "NC(=O)c1ncn([C@@H]2O[C@H](C(=O)O)[C@@H](O)[C@H]2O)n1", "inhibition": "-11.9%"}, {"smiles": "CC(C)C[C@@H](COCc1ccc(Cl)cc1)N1CCN(C(=O)c2ccc(Cl)cc2Cl)CCC1=O", "inhibition": "15.1%"}, {"smiles": "O=C(C[C@H]1CC[C@H]2[C@@H](COC[C@H](O)CN2C(=O)c2ccccn2)O1)N1CCN(c2ccccc2)CC1", "inhibition": "-9.63%"}, {"smiles": "CC12CCC(=O)N1C(C(=O)NCCN1C(=O)S/C(=C\\c3ccccc3F)C1=O)CS2", "note": "(configuration not stated)", "inhibition": "-27.9%"}, {"smiles": "CCCCC[C@H](C)N1C[C@@H](COCc2ccccc2)Oc2cc(N3CC[C@@H](N(C)C)C3)ccc2S1(=O)=O", "inhibition": "-6.02%"}, {"smiles": "Cc1ccc2cc(C)c(N3CCC(C)CC3)nc2c1", "inhibition": "-22.1%"}, {"smiles": "CCc1nnc(NC(=O)CSc2nnnn2-c2cccc(C(C)=O)c2)s1", "inhibition": "-22.1%"}, {"smiles": "C=CCNC(=O)c1cc2nc(C3CC3)cc(C(F)F)n2n1", "inhibition": "7.57%"}, {"smiles": "COc1cccc(N2CCN(C(=O)Nc3ccc4c(c3)NC(=O)CO4)CC2)c1", "inhibition": "11.5%"}, {"smiles": "CC(=O)C[C@@H](O)CC(=O)[C@H]1OC(=O)CCCCCCc2ccccc21", "inhibition": "6.02%"}, {"smiles": "Cc1cc(C)n2c(NCc3ccccc3)c(CC(C)C)nc2n1", "inhibition": "-31.3%"}, {"smiles": "CCOC(=O)C1=C(NC(=S)NC(=O)c2ccccc2)c2ccccc2CC1(C)C", "inhibition": "59.3% (active)"}, {"smiles": "COc1ccc(CNC(=O)CN(Cc2ccccc2Cl)C(=O)c2csnn2)cc1", "inhibition": "10.7%"}, {"smiles": "Cc1cc(NC(=O)COC(=O)c2ccc(F)c(S(=O)(=O)N3CCOCC3)c2)no1", "inhibition": "-19.8%"}, {"smiles": "CCCc1ccc(OCC(=O)NNC(=S)NC(=O)c2ccco2)cc1", "inhibition": "74.2% (active)"}, {"smiles": "NS(=O)(=O)c1ccc(CCNC(=O)c2ccc(Cl)c(S(=O)(=O)N3CCCCCC3)c2)cc1", "inhibition": "48.9% (active)"}, {"smiles": "CN1CCN(c2ccc3c(c2)OC[C@H](Cc2ccccc2)NS3(=O)=O)CC1", "inhibition": "-0.38%"}, {"smiles": "CC(C)c1cccc(-c2csc(C(O)c3ccccc3)n2)c1", "note": "(configuration not stated)", "inhibition": "17.5%"}, {"smiles": "Cc1ccc(Cn2c(C)c(C(=O)NCc3ccccc3C(F)(F)F)sc2=O)cc1", "inhibition": "24%"}, {"smiles": "COc1ccc(NC(=O)C2CCCN(S(=O)(=O)c3cccc4cccnc34)C2)cc1OC", "note": "(configuration not stated)", "inhibition": "66.5% (active)"}, {"smiles": "Cc1cccc(NC(=O)C2CCN(S(=O)(=O)c3cccc4cccnc34)CC2)c1", "inhibition": "32.8%"}, {"smiles": "COc1ccc(C(=O)Nc2cc(S(=O)(=O)N3CCCC3)ccc2Cl)cc1", "inhibition": "2.12%"}, {"smiles": "O=C(NCCN1CCOCC1)c1cc(Sc2cccc(Cl)c2)nc2ccccc12", "inhibition": "-6.08%"}, {"smiles": "CCCCc1c(-c2ccc(Cl)cc2)ncn1CCc1ccccc1OC", "inhibition": "49.6% (active)"}, {"smiles": "O=C(CN1CCCSc2ccccc21)N1CCN(S(=O)(=O)c2cccc(F)c2)CC1", "inhibition": "49.7% (active)"}, {"smiles": "CCOC(=O)N1CCN(C(=O)C[C@@H]2C[C@@]3(C(=O)OC)CC(C)(C)CC=C3N(Cc3ccco3)C2=O)CC1", "inhibition": "-19%"}, {"smiles": "COc1ccc(CCNC(=O)c2ccc(CS(=O)(=O)c3ccc(Br)cc3)o2)cc1OC", "inhibition": "77.3% (active)"}, {"smiles": "COC(=O)c1cc(NC(=O)c2cccnc2)ccc1N1CCOCC1", "inhibition": "-22%"}, {"smiles": "Cc1c(C(=O)NCCCc2ccccc2)cccc1[N+](=O)[O-]", "inhibition": "1.14%"}, {"smiles": "CCOC(=O)C1C(c2ccc(O)cc2)NC(=O)NC1(O)C(F)(F)F", "note": "(configuration not stated)", "inhibition": "-14.2%"}, {"smiles": "C=CCNC(=S)N1CCc2[nH]c3ccccc3c2C1", "inhibition": "-0.9%"}, {"smiles": "CCOc1ccc(NC(=O)CN(C)C(=O)c2c(C)noc2C)cc1OCC", "inhibition": "-17.5%"}, {"smiles": "COc1ccc(N2c3ccccc3CN(Cc3ccccc3)[C@@H](C)[C@H]2Cc2ccc(-c3ccccc3)cc2)cc1", "inhibition": "-11.9%"}, {"smiles": "COc1ccc2[nH]cc(/C=C(/C#N)S(=O)(=O)c3ccccc3)c2c1", "inhibition": "51% (active)"}, {"smiles": "O=C(CCNC(=O)Cn1ccc2ccccc2c1=O)NCCC1=CCCCC1", "inhibition": "-24.7%"}, {"smiles": "Cc1ccc(Sc2ccc(NC(=O)c3ccc(F)cc3)cc2C#N)cc1", "inhibition": "47.8%"}, {"smiles": "COc1ccc2sc(-c3ccc(S(C)(=O)=O)cc3)c(-c3ccc(C(N)=O)cc3)c2c1", "inhibition": "50.5% (active)"}, {"smiles": "S=C(NCCCc1cnc[nH]1)NCCCN(Cc1ccc(Cl)c(Cl)c1)c1ccc(Br)cn1", "inhibition": "51.9% (active)"}, {"smiles": "C#CCN([C@@H](C)C(=O)OCC)S(=O)(=O)c1ccc(Br)cc1F", "inhibition": "15%"}, {"smiles": "COCOCCn1cc(CN2CCS(=O)(=O)N(Cc3ccc(-c4cccc(N(C)C)c4)cc3)C(CC(C)C)C2=O)nn1", "note": "(configuration not stated)", "inhibition": "1.52%"}, {"smiles": "CN(C)S(=O)(=O)N1CCC(Oc2cccc(C(=O)NCCCC3CCCC3)c2)CC1", "inhibition": "61.1% (active)"}]}]}
